Measured values as given in ChEMBL document CHEMBL1121438, “Synthesis and antitumor activity of analogues of the antitumor antibiotic chartreusin” (J Med Chem, 1980).

Key:
[1] = test system: Mus musculus; assay: Evaluated % increase in life span in vivo against P388 Murine leukemia cells in trial 2 at a dose of 12.5 mg/kg; format: functional
In short: (§1)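 Male CDF1 mice (17-22 g) inoculated ip with 10^6 P388 cells on day 0. Six animals per dose level. Activity is the median increase in life span over untreated controls (% ILS); body weight change of test vs control measured on days 1 and 5.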

[2] = test system: L1210; assay: Evaluated for growth inhibition against cultured L1210 cells after 48 hour drug exposure in trial 1 at a dose of 1.45*10e-9; format: functional, Mus musculus
[3] = test system: Mus musculus; assay: Evaluated % increase in life span in vivo against P388 Murine leukemia cells in trial 2 at a dose of 200 mg/kg; format: functional; in short: as §1
[4] = test system: Mus musculus; assay: Evaluated % increase in life span in vivo against P388 Murine leukemia cells in trial 1 at a dose of 100 mg/kg; format: functional; in short: as §1
[5] = test system: Mus musculus; assay: Evaluated % increase in life span in vivo against P388 Murine leukemia cells in trial 1 at a dose of 25 mg/kg; format: functional; in short: as §1
[6] = test system: Mus musculus; assay: Evaluated % increase in life span in vivo against P388 Murine leukemia cells in trial 2 at a dose of 100 mg/kg; format: functional; in short: as §1
[7] = test system: Mus musculus; assay: Evaluated % increase in life span in vivo against P388 Murine leukemia cells in trial 1 at a dose of 200 mg/kg; format: functional; in short: as §1
[8] = test system: L1210; assay: Evaluated for growth inhibition against cultured L1210 cells after 48 hour drug exposure in trial 2 at a dose of 1.45*10e-9; format: functional, Mus musculus
[9] = test system: Mus musculus; assay: Evaluated % increase in life span in vivo against P388 Murine leukemia cells in trial 1 at a dose of 50 mg/kg; format: functional; in short: as §1
[10] = test system: Mus musculus; assay: Evaluated % increase in life span in vivo against P388 Murine leukemia cells in trial 2 at a dose of 25 mg/kg; format: functional; in short: as §1
[11] = test system: L1210; assay: Evaluated for growth inhibition against cultured L1210 cells after 48 hour drug exposure in trial 1 at a dose of 1.45*10e-8; format: functional, Mus musculus
[12] = test system: Mus musculus; assay: Evaluated % increase in life span in vivo against P388 Murine leukemia cells in trial 1 at a dose of 12.5 mg/kg; format: functional; in short: as §1
[13] = Partition coefficient (logP); format: physicochemical; conditions: octanol/water
[14] = test system: L1210; assay: Evaluated for growth inhibition against cultured L1210 cells after 48 hour drug exposure in trial 2 at a dose of 1.45*10e-8; format: functional, Mus musculus
[15] = test system: Mus musculus; assay: Evaluated % increase in life span in vivo against P388 Murine leukemia cells in trial 2 at a dose of 50 mg/kg; format: functional; in short: as §1
[16] = test system: L1210; assay: Evaluated for growth inhibition against cultured L1210 cells after 48 hour drug exposure in trial 2 at a dose of 1.44*10e-8; format: functional, Mus musculus
[17] = test system: L1210; assay: Evaluated for growth inhibition against cultured L1210 cells after 48 hour drug exposure in trial 2 at a dose of 1.44*10e-9; format: functional, Mus musculus
[18] = test system: L1210; assay: Evaluated for growth inhibition against cultured L1210 cells after 48 hour drug exposure in trial 1 at a dose of 1.44*10e-9; format: functional, Mus musculus
[19] = test system: L1210; assay: Evaluated for growth inhibition against cultured L1210 cells after 48 hour drug exposure in trial 1 at a dose of 1.44*10e-8; format: functional, Mus musculus
[20] = test system: L1210; assay: Evaluated for growth inhibition against cultured L1210 cells after 48 hour drug exposure in trial 1 at a dose of 1.65*10e-9; format: functional, Mus musculus
[21] = test system: L1210; assay: Evaluated for growth inhibition against cultured L1210 cells after 48 hour drug exposure in trial 1 at a dose of 1.65*10e-8; format: functional, Mus musculus
[22] = test system: L1210; assay: Evaluated for growth inhibition against cultured L1210 cells after 48 hour drug exposure in trial 2 at a dose of 1.65*10e-8; format: functional, Mus musculus
[23] = test system: L1210; assay: Evaluated for growth inhibition against cultured L1210 cells after 48 hour drug exposure in trial 2 at a dose of 1.65*10e-9; format: functional, Mus musculus
[24] = Partition coefficient determined using pi values; format: physicochemical; conditions: octanol/water
In short: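 Calculated log P: the aglycon value was summed with the π value of the glycosyl substituent, using literature −2.84 for O-β-glucosyl and −3.24 for maltosyl.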

[25] = Partition coefficient (logP) (HPLC); format: physicochemical; conditions: octanol/water
In short: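 Relative log P by the reversed-phase LC method of McCall: octadecylsilyl column eluted with acetonitrile–water (1:1). The system was calibrated with a reference compound of known octanol/water log P, and log P values were derived from elution times.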

`CO[C@H]1[C@@H](O)[C@@H](C)O[C@H](O[C@H]2[C@@H](Oc3cccc4c(O)c5c(=O)oc6ccc(C)c7c(=O)oc(c34)c5c67)O[C@H](C)[C@H](O)[C@@H]2O)[C@@H]1O` showed an ILS at 12.5 mg/kg [1] of 17%, an Inhibition [2] of 21% and an ILS at 200 mg/kg [3] of 58%. It also gave an ILS at 100 mg/kg [4] of 93%, an ILS at 25 mg/kg [5] of 47% and an ILS at 100 mg/kg [6] of 45%. For the same compound, the ILS at 200 mg/kg [7] was 43%, the Inhibition [8] was 32% and the ILS at 50 mg/kg [9] was 60%. For the same compound, the ILS at 25 mg/kg [10] was 56%, the Inhibition [11] was 100% and the ILS at 12.5 mg/kg [12] was 46%. For the same compound, the logP [13] was 1.8, the Inhibition [14] was 100% and the ILS at 50 mg/kg [15] was 54%.

Work on `Cc1ccc2oc(=O)c3c(O)c4cccc(O[C@H]5O[C@H](C)[C@H](O)[C@H](O)[C@H]5O)c4c4oc(=O)c1c2c34` yielded an Inhibition [16] of 100%, an Inhibition [17] of 65% and an Inhibition [18] of 71%. The Inhibition [19] was 100% and the logP [13] was 2.07.

With `Cc1ccc2oc(=O)c3c(O)c4cccc(O)c4c4oc(=O)c1c2c34` the Inhibition [20] was 0%, the Inhibition [21] was 57% and the Inhibition [22] was 58%. It also gave an Inhibition [23] of 7% and a logP [13] of 4.19.

In the case of `Cc1ccc2oc(=O)c3c(O)c4cccc(O[C@H]5O[C@H](CO)[C@@H](O)[C@H](O)[C@H]5O)c4c4oc(=O)c1c2c34`, the Inhibition [2] is reported as 59%, the logP [24] is reported as 1.35 and the Inhibition [8] is reported as 47%. For the same compound, the logP [25] was 1.82, the Inhibition [11] was 100% and the Inhibition [14] was 97%.
